Results on seven compounds are retold here after ChEMBL document CHEMBL1147788, “Design, synthesis, and preliminary biological evaluation of 2,3-dihydro-3-hydroxymethyl-1,4-benzoxazine derivatives” (2006).

Each structure is given as a SMILES string. Calls of active or inactive are those of the source. The rule behind the calls is not given here.

For assay [1], the system named is HUVEC. As to the kind of experiment: Inhibition of HUVEC cell line apoptosis at 100 uM. Conditions: Homo sapiens. The format is functional, cell-based. A digest of the protocol:
(§1)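 HUVECs in MCDB131 with 10% fetal calf serum and […] bFGF, passages 10–20. Apoptosis induced by growth-factor deprivation. Cells cultured with or without compound at 25–200 µM for 24 and 48 h. Means ± SE of three independent experiments versus control.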

The subject of assay [2] is HUVEC. In words: Inhibition of HUVEC cell line apoptosis at 50 uM. The format is functional, cell-based. The settings on record: Homo sapiens. A digest of the protocol:
as §1

The subject of assay [3] is A549. In words: Antiproliferative activity against human A549 cell line by MTT assay. Format: functional, cell-based. A digest of the protocol: (§2)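 A549 cells grown in medium with or without compound at 50–400 µM for 24 and 48 h; viability read by MTT assay and expressed as percent of vehicle (DMSO) control. Means ± SE of three independent experiments; significance tested against control.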
Background: Formazan colour is commonly taken as a measure of viable cells.

The subject of assay [4] is HUVEC. In words: Inhibition of HUVEC cell line apoptosis at 200 uM. Format: functional, cell-based. The settings on record: Homo sapiens. A digest of the protocol:
as §1

Assay [5] deals with A549. In words: Antiproliferative activity against human A549 cell line at 200 uM after 48 hrs by MTT assay. The format is functional, cell-based. A digest of the protocol:
as §2

In assay [6] the test system is HUVEC. In words: Induction of HUVEC cell line apoptosis at 200 uM. Format: functional, cell-based. The settings on record: Homo sapiens. A digest of the protocol:
as §1

The subject of assay [7] is HUVEC. In words: Induction of HUVEC cell line apoptosis at 50 uM. The format is functional, cell-based. Conditions: Homo sapiens. A digest of the protocol:
as §1

The subject of assay [8] is A549. As to the kind of experiment: Antiproliferative activity against human A549 cell line at 400 uM after 48 hrs by MTT assay. The format is functional, cell-based. A digest of the protocol:
as §2

Assay [9] relates to HUVEC. In words: Induction of HUVEC cell line apoptosis at 100 uM. The format is functional, cell-based. Conditions: Homo sapiens. A digest of the protocol: as §1
For assay [10], the system named is HUVEC. As to the kind of experiment: Induction of HUVEC cell line apoptosis at 25 uM. The format is functional, cell-based. Conditions: Homo sapiens. A digest of the protocol: as §1
Assay [11] deals with A549. As to the kind of experiment: Antiproliferative activity against human A549 cell line at 400 uM after 24 hrs by MTT assay. Format: functional, cell-based. A digest of the protocol: as §2
Assay [12] relates to A549. As to the kind of experiment: Decrease in viability of human A549 cell line at 200 uM after 48 hrs relative to control by MTT assay. Format: functional. A digest of the protocol:
as §2

Assay [13] has as its system A549. In words: Decrease in viability of human A549 cell line at 50 uM after 48 hrs relative to control by MTT assay. Format: functional, cell-based. In short, it runs like this: as §2
Assay [14] concerns A549. As to the kind of experiment: Decrease in viability of human A549 cell line at 200 uM after 24 hrs relative to control by MTT assay. The format is functional, cell-based. A digest of the protocol:
as §2

The subject of assay [15] is A549. As to the kind of experiment: Decrease in viability of human A549 cell line at 400 uM after 24 hrs relative to control by MTT assay. Format: functional. A digest of the protocol:
as §2

For assay [16], the system named is A549. As to the kind of experiment: Decrease in viability of human A549 cell line at 400 uM after 48 hrs relative to control by MTT assay. The format is functional. A digest of the protocol:
as §2

Take `Nc1ccc2c(c1)NC(CO)CO2` (stereo unspecified): the outcome in the assay with HUVEC [1], with HUVEC [2] and in the assay with HUVEC [4] was Active. Besides, the result with A549 [3] was inactive.
As to `OCC1COc2ccc(Cl)cc2N1` (stereo unspecified), the result with A549 [5], in the assay with HUVEC [6], in the assay with HUVEC [7], in the assay on A549 [8], in the assay on HUVEC [9] and in the assay on HUVEC [10] was Active.
As for `OCC1COc2c(Cl)cc(Cl)cc2N1` (stereo unspecified), the outcome with HUVEC [6], in the assay with A549 [11], in the assay with A549 [12], in the assay with HUVEC [7], in the assay on A549 [13] and with A549 [8] was Active. Further, the result in the assay with HUVEC [9], in the assay with A549 [14] and with HUVEC [10] was Active.
For `CC(C)(C)c1ccc2c(c1)NC(CO)CO2` (stereo unspecified), the result in the assay with HUVEC [6], in the assay on HUVEC [7], in the assay with HUVEC [9] and with HUVEC [10] was Active. Further, the Activity is recorded as 72.6% in the assay on A549 [12], 77.8% in the assay with A549 [15] and 59.5% in the assay with A549 [16].
As for `OCC1COc2c(Cl)cccc2N1` (stereo unspecified), the outcome in the assay on HUVEC [6], in the assay with HUVEC [7], with HUVEC [9] and with HUVEC [10] was Active. The outcome in the assay on A549 [3] was inactive.
As to `OCC1COc2ccccc2N1` (stereo unspecified), the result in the assay with HUVEC [6], in the assay with HUVEC [7], in the assay with HUVEC [9] and with HUVEC [10] was Active. For the same compound, the result with A549 [3] was inactive.
For the compound `Cc1ccc2c(c1)NC(CO)CO2` (stereo unspecified), the outcome in the assay with HUVEC [6], with HUVEC [7], in the assay with HUVEC [9] and with HUVEC [10] was Active. Besides, the result in the assay on A549 [3] was inactive.
